Assay outcomes deposited in PubChem BioAssay by Broad Institute.
AF4-AF9 inh: blocks AF4 peptide binding to human AF9; P42568; AlphaScreen, biotin-AF4 peptide binding to FLAG-AF9; inhibition, % at 10 µM; actives 0.47% (n = 350,000); AID 651704;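 active means every replicate reaching a set inhibition limit, whatever the replicate mean, cut at about 25% in these data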
FN deposit inh: fibronectin deposition inhibition | AH1F fibroblasts, Alexa488-fibronectin deposition fluorescence, overnight | inhibition, % at 12.6 µM | actives 0.086% (n = 350,000);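 active means mean inhibition across replicates of 30% or more, regardless of how many single replicates reach that level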
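Assay system: AH1F fibroblasts assembling fluorescent fibronectin matrix; Amount: 10000 AH1F cells per well; Buffer or medium: DMEM, 2% serum; Probe or stimulus: Alexa488-fibronectin, 24 nM final in well; Doses: single compound dose, delivered by pin transfer; Incubation: 1 h adhesion, overnight exposure; Measured by: fluorescence 485/525 nm; Read-out: fibronectin deposition inhibition.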
HIV Env fusion: HIV envelope-mediated fusion inhibition; actives 1.1% (n = 360,000); inhibition, % at 12.3 µM; HeLa-JRFL Env/CEM21 cell fusion, luciferase;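 active means mean replicate inhibition score of at least 50 and every replicate individually at or above 50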
EWS-Fli block: blocks EWS/Fli oncoprotein-driven transcription; inhibition, % at 12.6 µM; actives 0.67% (n = 350,000); A673 NR0B1-luciferase reporter, viability-normalised;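 active means mean inhibition of at least 50% after viability correction, with every replicate also passing that limit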;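 further: firefly luciferase signal divided by Alamar Blue viability fluorescence both relative to DMSO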
PAX8 inh HTS: inhibitors of PAX8 transcriptional activity in RMG-I cells | inhibition, % at 12.6 µM | RMG-I TPO-luciferase reporter, SteadyGlo, 24 h | actives 1.2% (n = 360,000);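 active means mean replicate inhibition at least 60% with every replicate also reaching 60%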;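 further: luciferase light reporting Pax8 driven TPO promoter activity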
A number is an active result; . = inactive; / = no result given; ! = a repeat was not active; [ ] = another dose, or the depositor's remark. The list is not random: actives were taken first. Their share in the collection is about 2.5%.

SMILES	AF4-AF9 inh	FN deposit inh	HIV Env fusion	EWS-Fli block	PAX8 inh HTS
C[C@@H]1CN([C@H](C)CO)C(=O)Cc2cc(NC(=O)Cc3ccccc3)ccc2O[C@H]1CN(C)S(=O)(=O)c1ccc(Cl)cc1	.	.	/	.	.
O=C(Nc1ccc(C(F)(F)F)cc1)N1C[C@@H]2N[C@H](C1)C2c1ccc(-c2cccc(F)c2)cc1 (stereo partly drawn)	.	.	/	.	88
CN1CCN(C(=O)C[C@H]2CC[C@@H]3[C@@H](COc4ccc(NC(=O)C5CCCC5)cc4C(=O)N3C)O2)CC1	47	.	/	.	.
O=C(O)C[C@H]1CC[C@H](NC(=O)CCN2CCCCC2)[C@@H](CO)O1	.	.	/	.	/
CO[C@H]1CN(C)C(=O)c2cc(NC(=O)Cc3ccccc3)ccc2OC[C@@H](C)NC[C@H]1C	.	.	.	.	.
COCC(=O)Nc1ccc2c(c1)C(=O)N(C)[C@@H]1CC[C@@H](CC(=O)NCc3ccccc3Cl)O[C@H]1CO2	/	38	.	.	.
COCCNC(=O)C[C@H]1C[C@H]2c3cc(NC(=O)Nc4ccc(C(F)(F)F)cc4)ccc3O[C@H]2[C@H](CO)O1	.	/	.	.	.
C[C@H](NC(=O)C[C@@H]1C[C@@H]2c3cc(NC(=O)Nc4ccc(C(F)(F)F)cc4)ccc3O[C@@H]2[C@@H](CO)O1)c1ccccc1	.	/	81[16.7 µM]	.	107
O=C(C[C@@H]1C[C@H]2c3cc(NC(=O)Nc4ccc(C(F)(F)F)cc4)ccc3O[C@H]2[C@H](CO)O1)NC1CCCCC1	.	/	.	.	67
COCCNC(=O)C[C@@H]1C[C@H]2c3cc(N(C)C)ccc3O[C@H]2[C@@H](CO)O1	.	/	65[16.7 µM]	.	.
CN(C)CCCCNC(=O)[C@@H]1C[C@@H]2C(=O)N[C@@H](CCCCN(C)C)C(=O)N2[C@@H]1c1ccc(O)cc1	.	/	.	.	.
CN(C)CCCCCCNC(=O)[C@@H]1C[C@@H]2C(=O)N3CCC[C@H]3C(=O)N2[C@@H]1c1ccc(O)cc1	29	/	.	.	.
C[C@@H]1CCCCO[C@@H](CN(C)CC2CC2)[C@H](C)CN([C@@H](C)CO)C(=O)c2cc(NC(=O)Nc3ccc(C(F)(F)F)cc3)ccc2O1	/	/	.	.	.
O=C(C[C@H]1C[C@@H]2c3cc(NC(=O)Nc4ccccc4F)ccc3O[C@@H]2[C@@H](CO)O1)NCCc1ccccc1	.	/	/	.	/
CC(=O)N(C)C[C@@H]1Oc2ncc(C#Cc3ccc(F)cc3)cc2C(=O)N([C@H](C)CO)C[C@H]1C	.	.	.	.	.
C[C@@H]1CCCCO[C@H](CN(C)CC2CCCCC2)[C@H](C)CN([C@H](C)CO)C(=O)c2cc(NC(=O)Nc3ccc(C(F)(F)F)cc3)ccc2O1	.	.	.	75	.
O=C(C[C@@H]1C[C@H]2c3cc(NC(=O)Nc4ccc(C(F)(F)F)cc4)ccc3O[C@H]2[C@@H](CO)O1)NC1CCCCC1	.	/	.	.	.
O=C(C[C@@H]1C[C@H]2c3cc(NC(=O)Nc4ccc(C(F)(F)F)cc4)ccc3O[C@H]2[C@H](CO)O1)NCCc1ccccc1	.	.	.	.	100
O=C(Nc1ccccc1)N1C[C@@H]2N[C@H](C1)[C@@H]2c1ccc(/C=C/c2ccccc2)cc1	29	.	/	.	113
O=C(NCC[C@H]1CC[C@H](NC(=O)Nc2cc(F)ccc2F)[C@@H](CO)O1)Nc1ccc(Cl)cc1	/	.	.	.	.
Cc1ccc(-c2ccc(C3[C@@H]4CN(C(=O)Nc5ccc(C(F)(F)F)cc5)C[C@H]3N4)cc2)cc1 (stereo partly drawn)	.	.	/	.	91!
O=C(C[C@H]1C[C@@H]2c3cc(NC(=O)Nc4ccc(C(F)(F)F)cc4)ccc3O[C@@H]2[C@@H](CO)O1)NCCc1ccccc1	.	.	.	.	99
CN1CCN(C(=O)C[C@H]2CC[C@@H]3[C@H](COc4ccc(NC(=O)C5CCCC5)cc4C(=O)N3C)O2)CC1	.	.	/	.	.
O=C(C[C@H]1C[C@@H]2c3cc(NC(=O)Nc4ccc(C(F)(F)F)cc4)ccc3O[C@@H]2[C@H](CO)O1)NCCc1ccccc1	.	.	.	.	.
COCCNC(=O)C[C@@H]1C[C@H]2c3cc(NC(=O)Nc4ccc(C(F)(F)F)cc4)ccc3O[C@H]2[C@H](CO)O1	.	/	.	.	91
